According to the M2OR odorant receptor database:

Assays:
Settings in all cases: stereoisomer not certain
UniProt E9PVX1 = target: T1, UniProt E9PVX1
T1 sequence (whole entry): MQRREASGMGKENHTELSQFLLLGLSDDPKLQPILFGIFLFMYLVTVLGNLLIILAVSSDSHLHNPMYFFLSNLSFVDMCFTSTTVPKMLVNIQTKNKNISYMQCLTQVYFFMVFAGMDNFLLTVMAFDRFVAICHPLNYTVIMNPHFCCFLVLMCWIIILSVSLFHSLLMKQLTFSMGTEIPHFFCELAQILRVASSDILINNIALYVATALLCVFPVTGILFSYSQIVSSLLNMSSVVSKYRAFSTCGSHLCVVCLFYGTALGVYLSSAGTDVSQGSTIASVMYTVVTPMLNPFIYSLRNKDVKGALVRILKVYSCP
How it was run: (§1)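 Whether a receptor–molecule pair is responsive (active) rests on the original authors' judgment that its measured signal was statistically different from baseline. Pairs without that judgment are non-responsive (inactive). Sources used varied assay methods, commonly transient luciferase assays in mammalian cell lines.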

UniProt E9PZ66 = target: T2, UniProt E9PZ66
T2 sequence (whole entry): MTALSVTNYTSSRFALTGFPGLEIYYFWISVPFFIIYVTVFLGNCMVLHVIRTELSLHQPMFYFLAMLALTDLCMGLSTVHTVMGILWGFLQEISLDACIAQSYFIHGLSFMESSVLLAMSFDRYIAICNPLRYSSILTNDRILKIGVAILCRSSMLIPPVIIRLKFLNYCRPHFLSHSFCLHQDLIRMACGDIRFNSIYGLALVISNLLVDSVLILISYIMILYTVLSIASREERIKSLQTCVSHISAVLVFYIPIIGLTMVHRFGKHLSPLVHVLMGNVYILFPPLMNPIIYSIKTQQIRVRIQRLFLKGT
How it was run: as §1

UniProt E9Q4X7 = target: T3, UniProt E9Q4X7
T3 sequence (whole entry): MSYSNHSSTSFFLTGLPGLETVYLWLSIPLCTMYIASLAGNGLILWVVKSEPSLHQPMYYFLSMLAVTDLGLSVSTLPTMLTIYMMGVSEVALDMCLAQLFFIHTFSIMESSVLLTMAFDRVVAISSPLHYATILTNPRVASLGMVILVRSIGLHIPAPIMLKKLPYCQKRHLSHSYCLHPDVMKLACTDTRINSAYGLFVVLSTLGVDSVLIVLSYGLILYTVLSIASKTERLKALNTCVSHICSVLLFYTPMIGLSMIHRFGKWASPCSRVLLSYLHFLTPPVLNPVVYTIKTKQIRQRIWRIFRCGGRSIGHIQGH
How it was run: as §1

UniProt E9Q546 = target: T4, UniProt E9Q546
T4 sequence (whole entry): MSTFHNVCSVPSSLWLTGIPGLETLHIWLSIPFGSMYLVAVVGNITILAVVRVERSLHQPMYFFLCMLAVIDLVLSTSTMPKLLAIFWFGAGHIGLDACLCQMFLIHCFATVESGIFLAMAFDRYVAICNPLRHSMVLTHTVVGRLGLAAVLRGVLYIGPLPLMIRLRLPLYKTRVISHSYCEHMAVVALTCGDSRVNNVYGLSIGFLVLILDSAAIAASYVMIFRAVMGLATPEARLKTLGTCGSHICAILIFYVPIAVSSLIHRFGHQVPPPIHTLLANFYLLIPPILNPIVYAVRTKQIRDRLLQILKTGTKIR
How it was run: as §1

UniProt E9Q6Z7 = target: T5, UniProt E9Q6Z7
T5 sequence (whole entry): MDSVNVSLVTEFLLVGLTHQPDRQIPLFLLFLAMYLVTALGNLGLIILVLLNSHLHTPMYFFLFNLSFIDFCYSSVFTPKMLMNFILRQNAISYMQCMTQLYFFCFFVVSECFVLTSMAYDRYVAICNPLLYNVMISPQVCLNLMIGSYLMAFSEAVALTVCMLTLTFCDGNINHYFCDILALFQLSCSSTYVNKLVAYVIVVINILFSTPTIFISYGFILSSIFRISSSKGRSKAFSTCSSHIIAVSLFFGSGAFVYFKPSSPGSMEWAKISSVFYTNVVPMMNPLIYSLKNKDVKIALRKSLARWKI
How it was run: as §1

UniProt L7N210 = target: T6, UniProt L7N210
T6 sequence (whole entry): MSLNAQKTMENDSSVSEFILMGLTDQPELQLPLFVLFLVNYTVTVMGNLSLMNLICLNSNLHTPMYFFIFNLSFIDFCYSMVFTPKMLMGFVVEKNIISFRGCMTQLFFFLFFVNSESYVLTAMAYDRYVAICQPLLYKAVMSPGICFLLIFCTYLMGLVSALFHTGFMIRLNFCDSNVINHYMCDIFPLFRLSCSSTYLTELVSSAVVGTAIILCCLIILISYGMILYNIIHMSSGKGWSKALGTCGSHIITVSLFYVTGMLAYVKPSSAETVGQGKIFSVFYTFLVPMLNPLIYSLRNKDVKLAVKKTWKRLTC
How it was run: as §1

UniProt Q3KPB0 = target: T7, UniProt Q3KPB0
T7 sequence (whole entry): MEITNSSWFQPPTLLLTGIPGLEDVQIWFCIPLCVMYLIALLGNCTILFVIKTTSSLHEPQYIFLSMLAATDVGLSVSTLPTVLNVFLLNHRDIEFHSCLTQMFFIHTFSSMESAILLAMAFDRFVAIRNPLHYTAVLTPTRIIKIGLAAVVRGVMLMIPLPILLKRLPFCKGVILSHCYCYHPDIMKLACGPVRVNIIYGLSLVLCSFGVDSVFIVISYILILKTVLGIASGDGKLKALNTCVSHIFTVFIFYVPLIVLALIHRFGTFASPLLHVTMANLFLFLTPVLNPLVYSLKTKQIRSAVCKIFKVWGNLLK
How it was run: as §1

UniProt Q3U0P3 = target: T8, UniProt Q3U0P3
T8 sequence (whole entry): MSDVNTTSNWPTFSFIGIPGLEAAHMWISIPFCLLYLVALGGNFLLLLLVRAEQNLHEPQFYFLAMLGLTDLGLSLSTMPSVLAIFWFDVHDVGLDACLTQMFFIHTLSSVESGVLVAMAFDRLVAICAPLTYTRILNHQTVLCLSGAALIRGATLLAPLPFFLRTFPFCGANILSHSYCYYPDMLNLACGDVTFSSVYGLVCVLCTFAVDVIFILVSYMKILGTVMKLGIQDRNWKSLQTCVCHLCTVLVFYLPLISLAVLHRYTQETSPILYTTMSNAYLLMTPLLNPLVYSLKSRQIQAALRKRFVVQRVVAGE
How it was run: as §1

UniProt Q7TQU8 = target: T9, UniProt Q7TQU8
T9 sequence (whole entry): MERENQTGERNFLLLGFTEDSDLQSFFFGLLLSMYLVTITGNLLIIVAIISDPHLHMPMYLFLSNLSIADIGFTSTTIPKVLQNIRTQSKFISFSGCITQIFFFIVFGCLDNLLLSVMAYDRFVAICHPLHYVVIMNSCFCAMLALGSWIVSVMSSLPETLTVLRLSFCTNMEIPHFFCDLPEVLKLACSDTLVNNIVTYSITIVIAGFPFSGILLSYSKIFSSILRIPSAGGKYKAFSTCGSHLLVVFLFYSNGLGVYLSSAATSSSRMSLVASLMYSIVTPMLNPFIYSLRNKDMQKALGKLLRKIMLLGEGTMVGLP
How it was run: as §1

UniProt Q7TR79 = target: T10, UniProt Q7TR79
T10 sequence (whole entry): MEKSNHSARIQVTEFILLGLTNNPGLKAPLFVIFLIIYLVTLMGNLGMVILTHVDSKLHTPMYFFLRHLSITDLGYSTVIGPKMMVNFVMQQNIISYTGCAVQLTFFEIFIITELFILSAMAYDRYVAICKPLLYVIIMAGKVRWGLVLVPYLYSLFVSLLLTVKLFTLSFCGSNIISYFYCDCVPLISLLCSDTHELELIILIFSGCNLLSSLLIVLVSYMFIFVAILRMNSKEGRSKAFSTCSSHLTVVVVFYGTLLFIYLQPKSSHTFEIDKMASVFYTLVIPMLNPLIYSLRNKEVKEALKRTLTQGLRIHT
How it was run: as §1

UniProt L7MU75 = target: T11, UniProt L7MU75
T11 sequence (whole entry): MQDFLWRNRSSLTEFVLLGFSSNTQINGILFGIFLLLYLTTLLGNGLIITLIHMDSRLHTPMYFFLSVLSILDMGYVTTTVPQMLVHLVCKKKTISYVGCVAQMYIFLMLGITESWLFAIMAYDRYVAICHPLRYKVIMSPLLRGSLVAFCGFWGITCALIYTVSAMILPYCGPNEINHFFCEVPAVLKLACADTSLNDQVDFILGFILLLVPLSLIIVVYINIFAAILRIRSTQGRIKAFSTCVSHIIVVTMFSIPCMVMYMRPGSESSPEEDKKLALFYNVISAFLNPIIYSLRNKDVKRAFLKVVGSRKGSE
How it was run: as §1

UniProt B2RVX8 = target: T12, UniProt B2RVX8
T12 sequence (whole entry): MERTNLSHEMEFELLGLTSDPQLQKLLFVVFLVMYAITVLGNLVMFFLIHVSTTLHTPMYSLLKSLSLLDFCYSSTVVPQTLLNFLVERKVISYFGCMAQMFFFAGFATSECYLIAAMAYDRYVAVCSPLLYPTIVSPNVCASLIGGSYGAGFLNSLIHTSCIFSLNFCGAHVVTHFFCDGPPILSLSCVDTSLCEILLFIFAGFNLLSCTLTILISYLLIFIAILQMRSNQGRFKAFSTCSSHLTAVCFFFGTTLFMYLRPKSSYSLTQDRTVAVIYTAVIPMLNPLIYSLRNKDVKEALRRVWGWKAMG
How it was run: as §1

UniProt K7N609 = target: T13, UniProt K7N609
T13 sequence (whole entry): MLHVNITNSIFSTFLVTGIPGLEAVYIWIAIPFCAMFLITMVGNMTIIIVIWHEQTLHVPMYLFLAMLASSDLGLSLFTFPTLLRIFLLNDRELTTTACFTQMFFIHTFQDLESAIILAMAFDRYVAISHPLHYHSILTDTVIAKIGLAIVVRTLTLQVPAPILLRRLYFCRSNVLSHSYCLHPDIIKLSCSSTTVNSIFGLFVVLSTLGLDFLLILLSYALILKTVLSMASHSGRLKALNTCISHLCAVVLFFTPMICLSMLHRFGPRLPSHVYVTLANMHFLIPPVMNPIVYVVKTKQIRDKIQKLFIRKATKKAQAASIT
How it was run: as §1

UniProt Q7TQV4 = target: T14, UniProt Q7TQV4
T14 sequence (whole entry): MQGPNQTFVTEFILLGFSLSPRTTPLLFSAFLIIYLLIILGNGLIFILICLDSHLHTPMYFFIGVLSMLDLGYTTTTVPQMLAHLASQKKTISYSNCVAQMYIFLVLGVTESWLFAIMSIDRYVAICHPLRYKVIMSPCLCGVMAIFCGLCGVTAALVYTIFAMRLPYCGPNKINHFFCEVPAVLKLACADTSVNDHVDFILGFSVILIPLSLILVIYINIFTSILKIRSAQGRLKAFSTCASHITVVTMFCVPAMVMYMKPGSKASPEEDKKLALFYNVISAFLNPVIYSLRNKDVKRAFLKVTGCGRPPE
How it was run: as §1

UniProt Q7TR71 = target: T15, UniProt Q7TR71
T15 sequence (whole entry): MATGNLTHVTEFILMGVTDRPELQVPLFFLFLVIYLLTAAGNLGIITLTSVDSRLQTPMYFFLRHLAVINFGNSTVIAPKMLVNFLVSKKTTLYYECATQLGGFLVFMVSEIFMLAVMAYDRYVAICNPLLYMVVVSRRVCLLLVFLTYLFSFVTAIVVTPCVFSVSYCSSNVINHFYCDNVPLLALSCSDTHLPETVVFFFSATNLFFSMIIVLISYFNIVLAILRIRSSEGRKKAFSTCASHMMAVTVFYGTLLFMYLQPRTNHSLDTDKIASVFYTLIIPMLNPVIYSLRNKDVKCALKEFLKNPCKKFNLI
How it was run: as §1

UniProt Q7TRA3 = target: T16, UniProt Q7TRA3
T16 sequence (whole entry): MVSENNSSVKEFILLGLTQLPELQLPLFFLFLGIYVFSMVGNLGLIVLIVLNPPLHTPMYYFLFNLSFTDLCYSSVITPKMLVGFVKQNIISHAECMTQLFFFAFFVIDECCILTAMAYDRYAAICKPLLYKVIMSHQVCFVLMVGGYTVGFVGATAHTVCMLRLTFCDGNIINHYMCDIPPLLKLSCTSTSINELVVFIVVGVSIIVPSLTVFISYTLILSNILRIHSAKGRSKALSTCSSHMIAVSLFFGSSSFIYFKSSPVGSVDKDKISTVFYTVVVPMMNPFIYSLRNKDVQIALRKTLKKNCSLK
How it was run: as §1

UniProt Q7TRE4 = target: T17, UniProt Q7TRE4
T17 sequence (whole entry): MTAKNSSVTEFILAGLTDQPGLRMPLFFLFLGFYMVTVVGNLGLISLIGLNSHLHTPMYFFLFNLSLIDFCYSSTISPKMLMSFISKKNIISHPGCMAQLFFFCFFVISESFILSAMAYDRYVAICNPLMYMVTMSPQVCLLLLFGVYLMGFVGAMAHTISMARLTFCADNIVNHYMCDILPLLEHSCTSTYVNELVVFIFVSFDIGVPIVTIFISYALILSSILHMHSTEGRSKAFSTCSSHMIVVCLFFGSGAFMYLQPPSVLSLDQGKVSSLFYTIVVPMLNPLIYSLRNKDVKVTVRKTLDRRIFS
How it was run: as §1

Measured: odorant receptor agonist call;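 further: active if original authors judged signal statistically different from baseline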

O=Cc1ccc2c(c1)OCO2
inactive: UniProt E9PVX1 | UniProt E9PZ66 | UniProt E9Q4X7 | UniProt E9Q546 | UniProt E9Q6Z7 | UniProt Q3KPB0 | UniProt Q3U0P3 | UniProt Q7TQU8 | UniProt Q7TR79
active: UniProt L7N210

O=CC=Cc1ccccc1
not listed: UniProt B2RVX8 | UniProt K7N609 | UniProt Q7TQV4 | UniProt Q7TR71 | UniProt Q7TRA3 | UniProt Q7TRE4
inactive: all other assays above

O=c1cc(O)c2ccccc2o1
inactive: all assays above

CC(C=O)Cc1ccc2c(c1)OCO2 (centres undefined)
active: UniProt L7N210
not listed: UniProt B2RVX8 | UniProt K7N609 | UniProt Q7TQV4 | UniProt Q7TR71 | UniProt Q7TRA3 | UniProt Q7TRE4
inactive: all other assays above
